This is a sample that favours compounds with a hit; in the whole collection about 1.9% have one here.
Insulin prom up = insulin promoter activators in MIN6 cells, imaging, high-content screening, mouse beta cells | MIN6 insulin promoter-GFP reporter; hits give high values | z-score at 5 µM | hit rate 0.3% among 190,000 | AID 1625, 2009;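 active = z-score above 3 at 5 µM with at least 500 cells counted in the well; inconclusive = wells under 500 cells, flagged as cytotoxic or low count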
TbHK1 inh = Trypanosoma brucei hexokinase 1 inhibitors, primary screen, biochemical, G6PDH-coupled NADH absorbance, MLSCN library. inhibition, % at 10 µM. recombinant TbHK1, G6PDH-coupled NADH A340. hit rate 0.11% among 220,000. hexokinase 1 [Trypanosoma brucei]. AID 1430, 2008;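 active = inhibition of 50% or more in the single-dose primary screen; inactive = inhibition below 50%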
MT stabilizer = microtubule stabilizers in HeLa cells, primary screen, imaging, high-content imaging | % tubulin-high responders, % at 10 µM | hit rate 0.83% among 200,000 | HeLa tubulin immunostaining HCS, 24 h; share of cells brighter than vehicle mean+2SD;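 active = plate Z-score above 3 for both tubulin-high and condensed-nucleus cell shares, with cell loss under 80%, at 10 µM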;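 note: anti alpha tubulin signal scored within the nucleus-defined area of each cell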
Autophagy HCS = autophagy modulators in MEF cells, primary screen, imaging, high-content, MEF GFP-LC3 | MEF GFP-LC3 puncta imaging; test concentration mostly 10 µM | calls only at 10 µM (by protocol) | hit rate 0.98% among 190,000 | AID 463193, 2010;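 active = percentage of spot-positive cells more than 3 SD above its plate mean, without a fluorescence outlier flag or 80% toxicity; inconclusive = no clear call, values can overlap the other calls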;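 note: spot-positive cell cutoff set from DMSO-treated cells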
bCat nuc transl = modulators of beta-catenin nuclear translocation, primary screen, imaging, HeLa cells, immunofluorescence, high-content. nuclear translocation activity, % at 5 µM. hit rate 0.3% among 190,000;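 active = nuclear translocation activity above 50% at 5 µM, with a well cell count of 50 or more; inconclusive = wells under 50 cells across six images, flagged as toxic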;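 note: per-cell ratio of nuclear to cytoplasmic median beta-catenin stain intensity; plate controls were DMSO negative control for no effect and GSK-3 inhibitor IX positive control for full effect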
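System: Human HeLa cells, endogenous beta-catenin | Compound dosing: 5 µM primary, 0.02–20 µM confirmation | Timing: 24 h compound exposure at 37°C, 5% CO2 | Measured by: Fluorescence imaging of beta-catenin antibody stain plus DAPI | Read-out basis: % activation of per-cell nuclear versus cytoplasmic median beta-catenin signal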
Numbers without * were called inactive; i = inactive; ? = inconclusive; / = no result shown; + = active, no number.

SMILES	Insulin prom up	TbHK1 inh	MT stabilizer	Autophagy HCS	bCat nuc transl
CCOC(=O)Cn1c2ccc(OC)cc2c2nc3ccccc3nc21	-0.51	-6	6	+	-7
CCOc1ncccc1C(=O)N1CCN(C(=O)c2ccccc2)CC1	0.05	4	3	i	0
CN(C)c1ccc(-c2n[nH]c(=S)n2-c2ccccc2)cc1	-0.24	-4	5	i	0
O=C1C=C(NCCOC23CC4CC(CC(C4)C2)C3)C2(CCCCC2)O1	-0.15	-5	1	i	-5
C/C(=N\O)c1cc(Cl)ccc1O	-0.65	-7	/	/	0
CCc1nnc(NC(=O)CCN(c2cc(C)cc(C)c2)S(=O)(=O)c2ccc(Cl)cc2)s1	0.51	-1	19*	i	0
CCCN1C/C(=C/c2ccc3c(c2)OCO3)C(=O)/C(=C/c2ccc3c(c2)OCO3)C1	0.85	-11	4	i	1
O=C(CCc1nc2ccccc2s1)OCC(=O)c1ccc[nH]1	-0.29	-3	2	i	-5
COc1cc(C(CCN2CCCCC2)c2c(OC)cc(OC)c3c(C)cc(=O)oc23)cc(OC)c1OC (configuration not stated)	/	-19	/	/	1
CCOc1ccc(CN(C(=O)c2oc3cc(C)ccc3c2C)C2CCS(=O)(=O)C2)cc1 (configuration not stated)	0.43	-8	41*	i	/
Cc1cccc(C)c1OCC(=O)N/N=C/c1ccc2c(c1)OCO2	0.1	-11	32*	i	82*
CCN(CCS(=O)(=O)c1ccc(Cl)cc1)C(=O)Nc1ccc(Cl)cc1	0.39	-6	/	/	0
COC(=O)c1scc(C)c1N1C(=O)c2ccccc2C1=O	-0.38	8	/	/	-1
CSc1nc(C)cc(Oc2ccccc2)n1	0.03	-2	7	i	0
CCOc1ccccc1NC(=O)COC(=O)CSc1ccc(Cl)cc1	0.04	25	1	i	/
CCOC(=O)c1c(C)[nH]c(C(=O)OCC(=O)Nc2cc(C)c(Cl)cc2OC)c1C	-0.48	-2	2	+	-1
COc1ccc(-n2cc(CNCc3cnc4ccccn34)c(-c3cccc(F)c3)n2)cc1	0.32	-3	5	i	-2
O=C(NC(c1ccc(Cl)cc1)c1c(O)ccc2ccccc12)c1ccccc1 (configuration not stated)	-1.9	7	5	i	9
COc1ccc(NC(=S)NC(NC(=O)c2cccc3ccccc23)C(Cl)(Cl)Cl)c([N+](=O)[O-])c1 (configuration not stated)	0.17	-2	3	+	/
COc1ccc(/C(C)=N/OC/C(O)=C(\C#N)c2nc3ccccc3[nH]2)cc1OC	-0.8	-23	16*	i	3
Cc1cc(N2CCN(Cc3cn(C)nc3-c3cccc(Cl)c3)CC2)cc(C)n1	-0.71	11	17	i	73*
Cc1ccccc1N=Cc1c(O)n(-c2nccs2)c(=O)c2ccccc12	0.24	-5	3	i	-1
O=C(N/N=C/c1ccc(Br)cc1)c1ccccc1-n1cccc1	0.28	-1	47*	i	12
Cc1ccc2cc(CN(CC3CCCO3)C(=S)Nc3ccccc3)c(=O)[nH]c2c1 (configuration not stated)	-0.46	-10	16*	i	64*
CCCNC(=O)COC(=O)c1[nH]c(C)c(C(=O)OCC)c1C	/	2	3	i	/
SMILES	Insulin prom up	TbHK1 inh	MT stabilizer	Autophagy HCS	bCat nuc transl
CC(=O)Nc1ccc(NS(=O)(=O)c2cc(-c3n[nH]c(=O)c4ccccc34)ccc2C)cc1	-0.44	-9	/	/	-1
CCOc1ccc(-n2c(C)nc(O)c2N=Nc2ccccc2)cc1	-0.34	-5	3	i	-2
Cc1oc(-c2cccc(Br)c2)[n+]([O-])c1C	-0.45	-1	3	i	1
CCN(CC)S(=O)(=O)c1c(OC)cc(C)c(Cl)c1C	0.2	0	2	i	-3
COc1ccccc1NC(=O)c1cnc(Nc2ccccc2OC)c2ccccc12	-0.7	12	35*	i	118*
O=C1CSC(c2cccc([N+](=O)[O-])c2)N1c1c(F)cccc1F (configuration not stated)	-0.35	-3	10*	i	1
COc1ccc(O)c(/C=N/NC(=S)Nc2cccc(S(=O)(=O)N(C)C)c2)c1	-0.26	12	3	+	1
COc1ccc2oc(=O)c(-c3nnc(NCc4ccco4)s3)cc2c1	0.22	-7	46*	+	6
COc1ccc(NC(=O)c2ccc3nccnc3c2)cc1	/	-10	3	i	1
NC(N)=NCC(O)CN(c1ccccc1)c1ccccc1 (configuration not stated)	-0.55	-6	/	/	7
COCCn1c(SCC(=O)c2ccc(F)cc2)nnc1C(C)C	0.23	0	2	+	-4
CCOC(=O)c1sc(C)c(C(=O)NC2CCCCC2)c1N	1.7	-13	3	i	118*
C#CCn1c(=NC(=O)c2ccc(S(=O)(=O)N3CCc4ccccc4C3)cc2)sc2cc(S(N)(=O)=O)ccc21	-0.17	-32	5	+	-2
Cc1[nH]c2ccccc2c1/C=C/c1nc2ccccc2c(=O)n1-c1ccc([N+](=O)[O-])cc1	0.05	-8	11	+	1
COC(=O)c1[nH]c2ccc(F)cc2c1NS(=O)(=O)c1ccc(OC)cc1	0.45	-5	23*	i	40
CC(C)CNC(=O)C1CCN(c2ccc(S(=O)(=O)N3CCOCC3)cc2[N+](=O)[O-])CC1	-0.76	-8	/	/	0
CC(=O)Nc1ccccc1C(=O)C(=O)Nc1ccc(C(=O)N2CCOCC2)cc1	0.36	-2	3	i	4
COC(=O)c1c[nH]n2c(=O)c(Cl)c(C)nc12	-0.26	2	2	i	-1
CCN1C(=O)/C(=C\c2nc3ccccc3c(=O)n2CC)c2ccccc21	0.53	-4	14	+	-1
COc1ccc(NC(=O)Cn2nnc(-c3ccccc3NS(=O)(=O)c3ccccc3)n2)cc1	-0.37	-1	5	i	-1
CCOc1cccc(C(=O)Nc2cccc(-c3nnc(-c4ccc(C)cc4)o3)c2)c1	-0.1	-13	2	+	0
Cc1nn(CC#N)c(=O)n1-c1ccc(Cl)cc1	0.52	3	5	+	-3
COc1cc2c(cc1OC)C(C)N(C(=O)c1cccs1)CC2 (configuration not stated)	0.49	1	24*	i	0
Cc1ccc(O)c(-c2cc(-c3cccc(Br)c3)n[nH]2)c1	0.65	0	18*	i	0
O=C(CSc1nc2ccccc2c(=O)n1CCCN1CCOCC1)c1c[nH]c2ccccc12	/	-10	4	+	1
O=C1Nc2ccccc2Oc2cc([N+](=O)[O-])cc(Oc3ccccc3)c21	2.8	0	3	+	-1
Cc1cnc(C(=O)Nc2ccc(C(C)C)cc2)cn1	1.1	-4	18*	i	19
N/C(=N\OC(=O)Cc1ccccc1)c1ccccc1Cl	0.04	6	1	i	2

Compound activity deposited in PubChem BioAssay by several laboratories.
